Laboratory results from ChEMBL document CHEMBL1123180, “Improved glucose tolerance in rats treated with oxazolidinediones” (1986).
Active and inactive are the calls of the source. The calls are words filed in the database; no cut-off is given here.

The molecules below were run on Rattus norvegicus (assay: Compound was tested for the ability to lower blood sugar level at the dose of 50 mg/kg in fasted rats, by using glucose tolerance test(GTT)). Details: not given.
Assay type: functional
Summary of the method: (§1)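 Male albino rats, groups of five or six, fasted 18–24 h. Glucose 1 g/kg given ip; test drug (0.1 to 100 mg/kg) or water (controls) given orally. Tail-vein blood sampled over 0–3 h; glucose (mg/100 mL) measured by Autoanalyser ferricyanide method. Value is percent lowering of blood glucose vs controls at 0.5 h; a lowering of ≥9% is needed for P = 0.05.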

Row | Compound | Blood sugar lowering
1 | O=C1NC(=O)C(c2ccc(Cl)cc2)O1 (stereo not drawn) | 12%
2 | COc1cccc(C2OC(=O)NC2=O)c1OC (stereo not drawn) | 12%

These molecules were tested on Rattus norvegicus (assay: Ability to lower blood sugar level at the dose of 10 mg/kg in fasted rats, by using glucose tolerance test(GTT)). Details: not given.
Assay type: functional
Summary of the method: as §1

Row | Compound | Blood sugar lowering
3 | COc1c(C)cc(Cl)cc1C1OC(=O)NC1=O (stereo not drawn) | 17%
4 | COc1c(Cl)cc(F)cc1C1OC(=O)NC1=O (stereo not drawn) | 15%
5 | COc1ccc(C)cc1C1OC(=O)NC1=O (stereo not drawn) | 21%
6 | O=C1NC(=O)C(c2ccccc2Cl)O1 (stereo not drawn) | 11%
7 | O=C1NC(=O)C(c2ccccc2C(F)(F)F)O1 (stereo not drawn) | 11%
8 | Cc1cccc(C)c1C1OC(=O)NC1=O (stereo not drawn) | 13%
9 | COc1cccc(OC)c1C1OC(=O)NC1=O (stereo not drawn) | 12%
10 | Cc1ccccc1C1OC(=O)NC1=O (stereo not drawn) | 14%
11 | O=C1NC(=O)C(c2cccc(F)c2)O1 (stereo not drawn) | 10%
12 | O=C1NC(=O)C(c2cccc(C(F)(F)F)c2)O1 (stereo not drawn) | 17%
13 | COc1cccc(C)c1C1OC(=O)NC1=O (stereo not drawn) | 10%
14 | COc1c(F)cc(C)cc1C1OC(=O)NC1=O (stereo not drawn) | 17%
15 | COc1ccc(Cl)c(C)c1C1OC(=O)NC1=O (stereo not drawn) | 12%
16 | O=C1NC(=O)C(c2c(F)cccc2Cl)O1 (stereo not drawn) | 12%

Each molecule was assayed on Rattus norvegicus (assay: Compound was tested for the ability to lower blood sugar level at the dose of 10 mg/kg in fasted rats, by using glucose tolerance test(GTT); NA=Inactive). Details: not given.
Assay type: functional, organism-based
Parameters: dose 10 mg/kg
Summary of the method: as §1

Row | Compound | Blood sugar lowering
17 | COc1ccc(S(N)(=O)=O)cc1C1OC(=O)NC1=O (stereo not drawn) | inactive
18 | C/C=C/Oc1cccc(Cl)c1C1OC(=O)NC1=O (stereo not drawn) | inactive

These molecules were tested on Rattus norvegicus (assay: Compound was tested for the ability to lower blood sugar level at the dose of 1 mg/kg in fasted rats, by using glucose tolerance test(GTT)). Details: not given.
Assay type: functional
Summary of the method: as §1

Row | Compound | Blood sugar lowering
19 | COc1cccc(F)c1C1OC(=O)NC1=O (stereo not drawn) | 11%
20 | COc1ccc(Cl)cc1C1OC(=O)NC1=O (stereo not drawn) | 12%

The molecules below were run on Rattus norvegicus (assay: Ability to lower blood sugar level at the dose of 2.5 mg/kg in fasted rats, by using glucose tolerance test(GTT)). Details: not given.
Assay type: functional
Summary of the method: as §1

Row | Compound | Blood sugar lowering
21 | COc1ccc(C)cc1C1OC(=O)NC1=O (stereo not drawn) | 10%
22 | C=CCOc1cccc(Cl)c1C1OC(=O)NC1=O (stereo not drawn) | 17%
23 | COc1ccc(F)cc1C1OC(=O)NC1=O (stereo not drawn) | 15%

Same assay, conditions: 2.5 mg/kg

Row | Compound | Blood sugar lowering
24 | COc1ccc(Cl)cc1C1OC(=O)NC1=O (single isomer, unassigned; (+)) | 12%
25 | COc1ccc(Cl)cc1C1OC(=O)NC1=O (single isomer, unassigned; (-)) | 26%

These molecules were tested on Rattus norvegicus (assay: Ability to lower blood sugar level at the dose of 10 mg/kg in fasted rats, by using glucose tolerance test(GTT); NA=Inactive). Details: not given.
Assay type: functional, organism-based
Parameters: dose 10 mg/kg
Summary of the method: as §1

Row | Compound | Blood sugar lowering
26 | O=C1NC(=O)C(c2c(Cl)cccc2-n2cccc2)O1 (stereo not drawn) | inactive
27 | COc1cc(C2OC(=O)NC2=O)c(C)cc1F (stereo not drawn) | inactive
28 | O=C1NC(=O)C(c2c(Cl)cccc2OCC2CC2)O1 (stereo not drawn) | inactive
29 | O=C1NC(=O)C(c2ccc(F)cc2C(F)(F)F)O1 (stereo not drawn) | inactive
30 | COc1cc(C2OC(=O)NC2=O)c(Cl)cc1C (stereo not drawn) | inactive
31 | COc1ccc(C(C)C)cc1C1OC(=O)NC1=O (stereo not drawn) | inactive
32 | COc1cccc(C2OC(=O)NC2=O)c1 (stereo not drawn) | inactive
33 | COc1cc(C)c(Cl)cc1C1OC(=O)NC1=O (stereo not drawn) | inactive
34 | COc1ccc(S(=O)(=O)N(C)C)cc1C1OC(=O)NC1=O (stereo not drawn) | inactive
35 | COc1ccc(OC)c(C2OC(=O)NC2=O)c1 (stereo not drawn) | inactive

The molecules below were run on Rattus norvegicus (assay: Ability to lower blood sugar level at the dose of 25 mg/kg in fasted rats, by using glucose tolerance test(GTT)). Details: not given.
Assay type: functional
Summary of the method: as §1

Row | Compound | Blood sugar lowering
36 | CCSc1cccc(F)c1C1OC(=O)NC1=O (stereo not drawn) | 17%
37 | Cc1ccc(F)cc1C1OC(=O)NC1=O (stereo not drawn) | 19%
38 | CCc1ccc(OC)c(C2OC(=O)NC2=O)c1 (stereo not drawn) | 10%
39 | Cl.Nc1ccccc1C1OC(=O)NC1=O (stereo not drawn) | 15%
40 | COc1ccc(C#N)cc1C1OC(=O)NC1=O (stereo not drawn) | 19%
41 | O=C1NC(=O)C(c2ccccc2[N+](=O)[O-])O1 (stereo not drawn) | 11%
42 | CSc1cccc(F)c1C1OC(=O)NC1=O (stereo not drawn) | 18%
43 | O=C1NC(=O)C(c2c(F)cccc2F)O1 (stereo not drawn) | 25%
44 | O=C1NC(=O)C(Cc2ccccc2)O1 (stereo not drawn) | 9%
45 | O=C1NC(=O)C(c2c(Cl)cccc2Cl)O1 (stereo not drawn) | 21%
46 | CC(C)Oc1cccc(F)c1C1OC(=O)NC1=O (stereo not drawn) | 15%
47 | CSc1cccc(Cl)c1C1OC(=O)NC1=O (stereo not drawn) | 21%
48 | COc1ccc(C2OC(=O)NC2=O)c(OC)c1 (stereo not drawn) | 10%
